Test results published in ChEMBL document CHEMBL4400542, “Epidermal Growth Factor Receptor-Targeted Multifunctional Photosensitizers for Bladder Cancer Imaging and Photodynamic Therapy” (J Med Chem, 2019).
The source made the active and inactive calls. The rule behind the calls is not given here.

Columns and labels:
UMUC3 [1] = assay: Anti-tumor activity against human UM-UC-3 cells xenografted in SCID mouse assessed as tumor cure at 0.47 umol/kg, iv in presence of 135 J/cm2 light irradiation at 24 hrs post injection and measured at day 60; type: functional
In short: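 UMUC-3 cells implanted in right flank of SCID mice; at 4–5 mm tumors, PS given i.v. at 0.47 µmol/kg. Tumors exposed to 665 nm light, 135 J/cm2 at 75 mW/cm2, 24 h post-injection. Tumor regrowth monitored daily; mice euthanized at >400 mm3; tumor-free status scored at day 60.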

T-24 [2] = assay: Induction of apoptosis in human T24 cells assessed as increase in apoptotic cells at 100 nM in presence of light by Annexin V/propidium iodide-stining based flow cytometry; type: functional, cell-based
UMUC3 [3] = assay: Induction of apoptosis in human UM-UC-3 cells assessed as increase in necrotic cells at 100 nM in presence of light by Annexin V/propidium iodide-stining based flow cytometry; type: functional, cell-based
T-24 [4] = assay: Induction of apoptosis in human T24 cells assessed as increase in apoptotic cells at 1 uM in presence of light by Annexin V/propidium iodide-stining based flow cytometry; type: functional, cell-based
UMUC3 [5] = assay: Induction of apoptosis in human UM-UC-3 cells assessed as increase in necrotic cells at 1 uM in presence of light by Annexin V/propidium iodide-stining based flow cytometry; type: functional, cell-based
[6] = Drug uptake in human UM-UC-3 cells assessed as increase in gray value intensity at 500 nM after 48 hrs in absence of gleevec by Hoechst 33342 staining based fluorescence microscopy; type: ADME, cell-based; details: umuc3, 24 h, 0.5 µM, in the assay text read “24 hrs” for “48 hrs”
In short: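 Cells plated at 100k per well, grown to 80% confluency, refreshed, then incubated 24 h with PS at 500 nM with or without Gleevec 5 µM. Washed twice with PBS, Hoechst 33342 added, imaged by fluorescence microscopy; grey value normalized to cell number, triplicate groups and images.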

UMUC3 [7] = assay: Induction of apoptosis in human UM-UC-3 cells assessed as increase in apoptotic cells at 100 nM in presence of light by Annexin V/propidium iodide-stining based flow cytometry; type: functional, cell-based
UMUC3 [8] = assay: Induction of apoptosis in human UM-UC-3 cells assessed as increase in apoptotic cells at 1 uM in presence of light by Annexin V/propidium iodide-stining based flow cytometry; type: functional, cell-based
T-24 [9] = assay: Induction of apoptosis in human T24 cells assessed as increase in necrotic cells at 1 uM in presence of light by Annexin V/propidium iodide-stining based flow cytometry; type: functional, cell-based
UMUC3 [10] = assay: Anti-tumor activity against human UM-UC-3 cells xenografted in SCID mouse assessed as tumor necrosis at 0.47 umol/kg, iv in presence of 135 J/cm2 light irradiation at 24 hrs post injection and measured at 72 hrs post light exposure; type: functional, organism-based
[11] = Induction of singlet oxygen generation in Ar-saturated toluene solution at 670 nm assessed as decay rate constant of triplet excited state by femtosecond transient absorption spectroscopy; type: functional
[12] = Induction of singlet oxygen generation in oxygen-free toluene solution at 670 nm assessed as decay rate constant of triplet excited state by femtosecond transient absorption spectroscopy; type: functional
[13] = Drug uptake in human UM-UC-3 cells xenografted in SCID mouse at 0.47 umol/kg formulated with 1% tween 80 solution and measured at 24 hrs post injection by IVIS analysis; type: ADME, cell-based, UMUC3; details: in vivo
In short: (§1)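 SCID mice (3/group) bearing UMUC3 or T24 tumors of 4–5 mm injected with PS at 0.47 µmol/kg in Tween80 or Pluronic F-127. Tumor, liver and skin fluorescence followed by IVIS optical imaging (ex 675 nm, em 720) at several time points including 24 h.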

[14] = Induction of singlet oxygen generation in oxygen-saturated toluene solution at 670 nm assessed as decay rate constant of triplet excited state by femtosecond transient absorption spectroscopy; type: functional
[15] = Drug uptake in human T24 cells xenografted in SCID mouse at 0.47 umol/kg formulated with 1% tween 80 solution and measured at 24 hrs post injection by IVIS analysis; type: ADME, cell-based, T-24; details: in vivo; in short: as §1
[16] = Induction of singlet oxygen generation assessed as energy transfer from the triplet chlorins to oxygen by femtosecond transient absorption spectroscopy; type: functional
[17] = Induction of singlet oxygen generation in toluene solution in presence of oxygen at 670 nm assessed as decay rate constant of triplet excited state by femtosecond transient absorption spectroscopy; type: functional
[18] = Drug uptake in human T24 cells xenografted in SCID mouse at 0.47 umol/kg formulated with 2% pluronic F-127 solution and measured at 24 hrs post injection by IVIS analysis; type: ADME, cell-based, T-24; details: in vivo; in short: as §1
[19] = Drug uptake in human UM-UC-3 cells xenografted in SCID mouse at 0.47 umol/kg formulated with 2% pluronic F-127 solution and measured at 24 hrs post injection by IVIS analysis; type: ADME, cell-based, UMUC3; details: in vivo; in short: as §1

| Drug uptake [6] | Drug uptake [13] | Drug uptake [15] | Drug uptake [18] | Drug uptake [19] | SMILES | Activity (UMUC3 [1]) | Activity (T-24 [2]) | Activity (UMUC3 [3]) | Activity (T-24 [4]) | Activity (UMUC3 [5]) | Activity (UMUC3 [7]) | Activity (UMUC3 [8]) | Activity (T-24 [9]) | Activity (UMUC3 [10]) | K [11] | K [12] | K [14] | K [16] | K [17] |
| --- | --- | --- | --- | --- | --- | --- | --- | --- | --- | --- | --- | --- | --- | --- | --- | --- | --- | --- | --- |
| Active | – | – | – | – | CCC1=C(C)c2cc3[nH]c(cc4nc(c5c6[nH]c(cc1n2)c(C)c6C(=O)C5)[C@@H](CCC(=O)OC)[C@@H]4C)c(C)c3C(C)OCc1cccc(I)c1 (stereo not given in full) | 20% | inactive | Active | Active | Active | Active | Active | Active | – | – | – | – | – | – |
| Not Active | Active | Active | Active | Active | CCC1=C(C)c2cc3[nH]c(cc4nc(c5c6[nH]c(cc1n2)c(C)c6C(=O)C5)[C@@H](CCC(=O)NCc1cccc(I)c1)[C@@H]4C)c(C)c3C(C)OCc1cccc(C#Cc2cccc(Nc3ncnc4cc(OCCOC)c(OCCOC)cc34)c2)c1 (stereo not given in full) | – | – | – | – | – | – | – | – | inactive | 4.27 ×10⁴ /s | 4.27 ×10⁴ /s | 6.34 ×10⁵ /s | 3.17 ×10⁹ /M/s | 0.634 ×10⁶ /s |
